# A selection: hits, their analogues and other compounds. The true share with any hit is near 2.6%.
# VIM-2 inh: VIM-2 metallo-beta-lactamase inhibitors, primary screen, biochemical, epi-absorbance readout, Pseudomonas aeruginosa enzyme. purified VIM-2, nitrocefin hydrolysis, epi-absorbance fluorescence. inhibition, % at 5.6 µM. hit rate 0.89% among 290,000. AID 1527, 2009;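 active = inhibition above the mean of all tested compounds plus 3 SD, cutoff set per screening run, cut at about 7.5% in these data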;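 note: red hydrolysis product quenches plate fluorescence so inhibitors raise well fluorescence; 0% = enzyme with DMSO and 100% = DMSO without enzyme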
# Runt-SMMHC FRET: inhibitors of RUNX1 Runt–CBFb-SMMHC binding, primary screen, biochemical, FRET, Cerulean-Runt, Venus-CBFb-SMMHC, uHTS. Runt-related transcription factor 1 (Homo sapiens) + Core-binding factor subunit beta …. Cerulean-Runt/Venus-CBFb-SMMHC FRET ratio 530/480, 1 h. inhibition, % at 20 µM. hit rate 0.74% among 220,000. AID 1434, 2008;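 active = mean inhibition across duplicate retests at 20 µM reaching about 50%, limit read from the data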;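 note: 0% = DMSO wells and 100% = wells with excess untagged CBFb-SMMHC; inhibitors lower the FRET ratio by blocking Runt binding to CBFb-SMMHC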
# Target sequence (Q01196 whole entry, looked up): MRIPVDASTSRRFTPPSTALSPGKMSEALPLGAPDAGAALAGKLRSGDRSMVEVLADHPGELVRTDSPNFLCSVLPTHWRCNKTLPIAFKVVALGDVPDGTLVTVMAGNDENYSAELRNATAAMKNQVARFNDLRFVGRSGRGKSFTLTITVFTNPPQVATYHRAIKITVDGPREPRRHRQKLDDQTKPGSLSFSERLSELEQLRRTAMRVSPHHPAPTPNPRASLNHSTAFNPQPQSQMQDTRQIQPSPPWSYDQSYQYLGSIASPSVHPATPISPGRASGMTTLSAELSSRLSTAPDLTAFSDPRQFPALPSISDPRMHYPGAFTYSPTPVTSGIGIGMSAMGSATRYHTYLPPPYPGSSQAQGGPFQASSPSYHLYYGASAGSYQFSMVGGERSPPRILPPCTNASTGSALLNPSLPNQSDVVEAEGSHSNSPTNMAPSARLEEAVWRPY
# Target sequence (Q13951 whole entry, looked up): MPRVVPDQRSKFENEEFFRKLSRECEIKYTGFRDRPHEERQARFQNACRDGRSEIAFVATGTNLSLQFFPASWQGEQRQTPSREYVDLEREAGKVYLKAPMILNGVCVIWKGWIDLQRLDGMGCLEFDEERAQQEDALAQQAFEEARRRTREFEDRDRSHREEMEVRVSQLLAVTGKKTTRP
# IMP-1 inhibitor: IMP-1 metallo-beta-lactamase inhibitors, primary screen, biochemical, epi-absorbance readout, Pseudomonas aeruginosa enzyme; metallo-beta-lactamase IMP-1 (Pseudomonas aeruginosa); purified IMP-1, nitrocefin hydrolysis, epi-absorbance fluorescence; inhibition, % at 5.6 µM; hit rate 0.45% among 290,000; AID 1556, 2009;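 active = inhibition above the mean plus 3 SD of all compounds in the same screening run, cut at about 4.5% in these data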;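 note: 0% = IMP-1 with DMSO and 100% = DMSO wells lacking enzyme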
#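 System: purified IMP-1 / Input: IMP-1 dispensed at 0.2 nM / Medium: 50 mM HEPES pH 7.1, 50 µM ZnSO4, 0.05% Brij 35 / Timing: 15 min enzyme–compound preincubation, then 25 min nitrocefin reaction, 25 °C / Technique: plate fluorescence quenching by hydrolysis product, ex 480/em 530 nm / Repeats: singlicate testing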
# RanGTP-Impb inh: inhibitors of RanGTP-importin-beta interaction, primary screen, biochemical, FRET, CFP-Ran, YFP-importin-beta, homogeneous; inhibition, % (test concentration not listed); Ran GTPase (GTP-bound) - importin-beta complex; AID 2216, 2009; hit rate 1.1% among 300,000; cell-free CFP-Ran/YFP-importin-beta FRET ratio;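 active = more than half of the replicate wells show a fall in the fluorescence ratio signal beyond about 16%, limit read from the data, passing the limit was not always enough; inconclusive = exactly half of the replicate wells pass the set limit; inactive = fewer than half of replicates pass the limit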;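 note: 0% = DMSO wells and 100% = Ran loaded with GDP instead of GTP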
# Runt-CBFb FRET: inhibitors of RUNX1 Runt–CBFb binding, primary screen, biochemical, FRET, Cerulean-Runt, Venus-CBFb, uHTS; Runt-related transcription factor 1 (Homo sapiens) + Core-binding factor subunit beta …; Cerulean-Runt/Venus-CBFb FRET ratio 530/480, 1 h; inhibition, % at 20 µM; hit rate 0.46% among 220,000;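 active = inhibition over about 50% at 20 µM in the single-dose screen, limit read from the data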;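 note: 0% = DMSO wells and 100% = excess unlabeled CBFb competitor control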
#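 Assay system: Cerulean-Runt domain fusion protein, energy donor; Signal: fluorescence energy transfer, 422 nm excitation, 530/480 nm emission; Timing: 1 h compound exposure, room temperature; Control set: unlabeled CBFb; Medium: Tris buffer pH 7.5 with salts and BSA; Compound: single test concentration of 20 µM, 1% DMSO final; Probe or stimulus: Venus-CBFb 100 nM.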
# * = called active by the depositor; ? = inconclusive; / = no result shown.
SMILES,VIM-2 inh,Runt-SMMHC FRET,IMP-1 inhibitor,RanGTP-Impb inh,Runt-CBFb FRET
Cc1cccc(NC(=O)COc2coc(CN3CCN(c4ccccc4)CC3)cc2=O)c1C,/,/,/,5.1,/
COc1ccc(C2C3=C(CC(C)(C)CC3=O)N(C)C3=C2C(=O)CC(C)(C)C3)cc1OC,-0.7,/,-0.4,9.2,/
CCc1ccc(Nc2n[n+](-c3ccccc3)c(-c3ccc(OCc4ccccc4)cc3)s2)cc1,-2.9,/,-2.0,-1.5,/
CCCn1nc(NC(=O)CC(C)C)c2cc3ccccc3nc21,-0.6,22.9,-2.6,27.2*,-4.2
Cc1c(CCC(=O)NCCCn2ccnc2)c(=O)oc2c(C)c3occ(C(C)(C)C)c3cc12,8.1*,/,0.8,3.1,/
O=C(Nc1ccnn1C1CCN(C/C=C/c2ccccc2)CC1)c1cccc(F)c1,-2.7,/,-1.6,4.2,/
Cc1c(C(C)NC(=O)c2cc(COc3cccc4cnccc34)on2)cnn1C (stereo not drawn),-1.7,/,-0.7,0.6,/
CCOc1ccccc1C(=O)Nc1ccc(S(=O)(=O)N2CCOCC2)cc1,2.3,1.7,-1.9,3.9,0.9
COc1ccc(N(CC(=O)NC2CCCC2)C(=O)CCC(=O)Nc2nc(C)cs2)cc1OC,-2.3,/,-2.2,3.2,/
CCCN1CCN(CCCNC(=O)Cn2nc(C)n3c(cc4cc(OC)ccc43)c2=O)CC1,1.0,/,-1.7,3.8,/
COc1cc(CN2CCC(C(=O)NCC(C)(C)CN(C)C)CC2)ccc1OCc1ccccc1,-2.6,/,-5.2,-0.2,/
COc1ccc(-c2nn3c(-c4ccccn4)nnc3s2)cc1OC,12.2*,6.9,-2.0,1.4,-1.6
c1ccc(-c2nc(NCCCN3CCOCC3)c3ccccc3n2)cc1,10.2*,1.7,1.4,-0.2,0.1
O=c1cc(N2CCc3ccccc3C2)[nH]c(=O)n1-c1ccc(Br)cc1,-2.1,4.4,-0.9,123.9*,2.1
O=C(NN1C(=O)C2C(c3ccccc3)C=CC(c3ccccc3)C2C1=O)c1cccc(Br)c1 (stereo not drawn),2.8,-1.5,21.3*,-7.7,-0.7
CCOC(=O)c1c(NC(=O)CCl)sc(CN(C)C)c1-c1ccccc1,-6.1,-1.4,-1.3,1.4,-1.8
COc1ccccc1CCNC(C)CCc1ccc(O)cc1 (stereo not drawn),-2.3,/,-2.7,?,/
O=Cc1coc2ccc3ccccc3c2c1=O,2.7,/,35.5*,-6.5,/
Cc1cc2oc(=O)c(CC(=O)NCCCN(C)C)c(C)c2c2occ(C(C)(C)C)c12,8.9*,/,1.5,1.3,/
CC1CCCN(CCCNC(=O)C2CC(=O)N(c3ccc(F)c(Cl)c3)C2)C1 (stereo not drawn),2.1,-4.4,5.8*,-2.2,-3.8
O=C(O)c1ncc(Cl)c(Cl)c1Cl,-0.7,0.6,-1.7,2.1,0.6
CN(C)S(=O)(=O)c1cccc(NC(=S)NC2CCCCC2)c1,-1.5,-0.8,-1.3,4.0,1.1
CN(Cc1c(C(=O)N/N=C/c2ccc(O)cc2)nnn1-c1nonc1N)c1ccccc1,-1.2,/,-1.8,0.6,/
COc1ccc(OCCn2cc(/C=C(\C#N)C(=O)NCc3ccco3)c3ccccc32)cc1,-0.8,85.5*,-1.3,71.2*,-20.7
Cc1ccc(-c2c(C(=O)O)c(C(=O)O)c3n2CCC3)cc1,9.8*,-2.5,-1.6,/,1.3
SMILES,VIM-2 inh,Runt-SMMHC FRET,IMP-1 inhibitor,RanGTP-Impb inh,Runt-CBFb FRET
COc1cc(C2C(C#N)=C(N)Oc3cc(C)oc(=O)c32)cc(OC)c1OC (stereo not drawn),-3.9,1.3,-4.4,-1.9,0.3
CCc1ccc(Nc2n[n+](-c3ccccc3)c(-c3ccc(N(CC)CC)cc3)s2)cc1,2.7,/,7.9*,-4.9,/
CNC(=O)c1c(NC(=O)c2ccc(S(=O)(=O)N3CCCCC3)cc2)sc2c1CCN(C(C)C)C2,-0.2,/,-0.5,93.3*,/
CCOC(=O)/C(C#N)=C\c1ccc(N2CCN(C/C=C/c3ccccc3)CC2)cc1,-0.2,-64.7,-2.4,90.7*,-118.2
O=C1S/C(=C\C=C\c2ccco2)C(=O)N1c1ccc(O)cc1,4.9,0.0,7.2*,-3.5,15.1
CS(=O)(=O)N(CC(=O)Nc1cccc(Cl)c1Cl)c1ccccc1,-2.3,-3.1,-3.5,1.0,3.2
COc1cccc(C(C(=O)NCc2ccccc2)N(C(=O)c2csnn2)C2CC2)c1 (stereo not drawn),1.6,/,-2.1,-1.5,/
CCCN1CCc2c(sc(NC(=O)c3ccc(S(=O)(=O)N(C)c4ccccc4)cc3)c2C(=O)NC)C1,5.4,/,9.6*,10.2,/
CCOC(=O)c1ccc(N2C=C(C(=O)OC)C(c3ccc(OC)c(O)c3)C(C(=O)OC)=C2)cc1,-4.4,/,-1.3,3.9,/
O=C(NCCN1CCOCC1)c1ccc(NS(=O)(=O)c2ccccc2)cc1,-4.1,/,-0.7,6.7,/
CCOC(=O)c1cnc(-n2nc(C)cc2C)nc1Nc1ccc(OC)cc1,10.7*,-4.9,-3.9,-0.4,-3.7
COc1ccc(N2CCN(C(=O)C3(C)CC3(Cl)Cl)CC2)cc1 (stereo not drawn),-0.7,1.4,-3.7,-2.3,0.4
CCS(=O)(=O)N1CCC(N2CCC(C)CC2)CC1,-2.9,3.3,-3.0,-4.6,2.8
Cc1cc(N2CCOCC2)n2cc(-c3ccc(F)cc3)nc2n1,1.8,-1.8,0.3,-0.2,-2.1
Cc1[nH]ncc1-c1ccccc1Cl,-4.2,1.4,-4.0,-0.1,1.3
Cc1c(O)ccc2c(CN(C)Cc3ccccc3)cc(=O)oc12,-3.2,81.2*,-3.4,22.7*,46.0
Cc1ccc(S(=O)(=O)c2cc3c(=O)n4cccc(C)c4nc3n(Cc3ccncc3)c2=N)cc1,7.4,/,-3.2,112.4*,/
COc1ccc(CCNCc2cc(C)n(-c3ccc(OC)cc3)c2C)cc1,-0.1,/,1.4,-0.7,/
COc1cccc(-c2cc(C(F)(F)F)nc(-n3cncn3)n2)c1,8.7*,4.6,-3.9,?,2.9
CCOC(=O)C1CCCN(S(=O)(=O)c2cc3c4c(c2)CCC(=O)N4CCC3)C1 (stereo not drawn),/,/,/,-4.0,/
O=c1cc(CN2CCN(Cc3ccccc3)CC2)c2cc3c(cc2o1)CCC3,7.7*,81.1*,1.5,-1.4,2.2
Cn1c(-c2ccc3c(c2)OCO3)c(C(=O)O)c(=O)c2ccccc21,10.7*,-1.8,-1.3,2.8,-1.8
Cc1cc2c(c(=O)n1CCCn1ccnc1)C(c1ccco1)C(C#N)=C(N)O2 (stereo not drawn),-0.7,107.9*,-4.6,5.3,46.1
O=C(COc1ccc2ccc(=O)oc2c1)NC1CCN(Cc2ccccc2)CC1,0.2,/,-2.8,1.6,/
CCOC(=O)c1c(CN2CCN(C)CC2)n(C)c2cc(Br)c(OC)cc12,7.3,9.6,-0.8,-2.4,0.2
